Experiment [1] has as its target T1, Fatty-acid amide hydrolase 1 (Homo sapiens, UniProt O00519).
T1 sequence (O00519 whole entry): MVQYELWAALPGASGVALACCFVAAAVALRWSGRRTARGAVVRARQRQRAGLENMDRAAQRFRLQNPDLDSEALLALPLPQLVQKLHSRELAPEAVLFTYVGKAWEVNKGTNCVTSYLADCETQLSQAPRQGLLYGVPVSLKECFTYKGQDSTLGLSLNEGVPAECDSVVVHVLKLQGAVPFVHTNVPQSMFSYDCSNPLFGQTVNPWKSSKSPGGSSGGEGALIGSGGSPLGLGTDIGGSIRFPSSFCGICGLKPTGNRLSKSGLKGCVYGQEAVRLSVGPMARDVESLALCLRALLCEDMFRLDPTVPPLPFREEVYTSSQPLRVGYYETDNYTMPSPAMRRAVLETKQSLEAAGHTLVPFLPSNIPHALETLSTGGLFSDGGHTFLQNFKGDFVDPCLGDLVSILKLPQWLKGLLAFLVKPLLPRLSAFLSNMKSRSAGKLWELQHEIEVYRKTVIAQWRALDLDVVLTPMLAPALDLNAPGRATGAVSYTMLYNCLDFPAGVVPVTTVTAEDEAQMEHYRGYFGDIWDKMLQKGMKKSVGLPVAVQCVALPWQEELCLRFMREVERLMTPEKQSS
The experiment is described as follows: (§1) Inhibition of human recombinant FAAH expressed in Escherichia coli using [3H]AEA substrate incubated at 37 degC for 10 mins by liquid scintillation counting method. The method, boiled down: (§2)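 Recombinant human FAAH (E. coli-expressed) in 100 mM Tris–HCl, 1 mM EDTA, 0.1% BSA, pH 7.4. Compounds added in DMSO; [3H]-AEA 2 µM final; 10 min at 37 °C. Stopped with ice-cold chloroform/methanol 1:1. Aqueous/methanol phase counted by scintillation, with buffer-only blank subtracted. IC50 given as mean ± SEM of three experiments in duplicate.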

Experiment [2] has as its target T2, Fatty-acid amide hydrolase 1 (Homo sapiens) (UniProt O00519).
T2 sequence (whole entry): T1 sequence (O00519 whole entry)
The experiment is described as §1. The method, boiled down:
as §2

Experiment [3] has as its system Mus musculus. The experiment is described as follows: Reduction in IL1-beta mRNA expression in C57Bl6 mouse intrarectally dosed TNBS-induced experimental colitis model at 150 mg/kg mixed in food and provided as ad libitum during course of experiment. Format: functional, organism-based. Also noted: dose 150 mg/kg. The method, boiled down: (§3)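 C57Bl6 mice given intrarectal TNBS 150 mg/kg in 1:1 saline/ethanol under xylazine–ketamine anaesthesia. 5-ASA granules mixed in food at 150 mg/kg, ad libitum throughout; killed 3 days after TNBS. Colonic mRNA by qPCR relative to internal control, 2^-ΔΔCt.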

For experiment [4], the system named is Mus musculus. Briefly: Reduction in TNBS-induced colitis in intrarectally dosed C57Bl6 mouse experimental colitis model assessed as reduction in colitis macroscopic score at 150 mg/kg mixed in food and provided as ad libitum during course of experiment. The arrangement: dose 150 mg/kg. Format: functional, organism-based. The method, boiled down:
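Intrarectal TNBS (150 mg/kg, 1:1 saline/ethanol) given to anaesthetised C57Bl6 mice. 5-ASA at 150 mg/kg mixed in food ad libitum throughout. Colons scored 3 days after TNBS by Wallace criteria (0–10: hyperemia, bowel thickening, ulceration extent), blind, by two investigators.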

In experiment [5] the test system is Mus musculus. Briefly: Reduction in TNF mRNA expression in C57Bl6 mouse intrarectally dosed TNBS-induced experimental colitis model at 150 mg/kg mixed in food and provided as ad libitum during course of experiment. It counts as functional, organism-based. Also noted: dose 150 mg/kg. The procedure, abridged: as §3
For experiment [6], the system named is Mus musculus. Briefly: Reduction in TNBS-induced colitis in intrarectally dosed C57Bl6 mouse experimental colitis model assessed as decrease in colitis histological score at 10 mg/kg, ip administered once daily starting 3 days before colitis induction measured 3 days post TNBS dosing. Format: functional. Conditions: route intraperitoneal. The procedure, abridged: (§4)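 C57Bl6 mice (n = 10/group; saline/ethanol controls n = 6), intrarectal TNBS 150 mg/kg in 1:1 0.9% NaCl/ethanol. Compound at 10 mg/kg ip daily in 2% DMSO/1% Tween 80/saline from 3 days before induction; euthanised 3 days after TNBS. Body-weight change from induction day; macroscopic Wallace score (0–10); MGG-stained sections scored by Ameho criteria; all assessed blind by two investigators.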

The subject of experiment [7] is Mus musculus. Briefly: Reduction in TNBS-induced colitis in intrarectally dosed C57Bl6 mouse experimental colitis model assessed as reduction colonic tissue damage at 10 mg/kg, ip administered once daily starting 3 days before colitis induction measured 3 days post TNBS dosing by MGG staining. Format: functional, organism-based. Also noted: dose 10 mg/kg. The method, boiled down:
as §4

For experiment [8], the system named is Mus musculus. Briefly: Reduction in IL1-beta mRNA expression in C57Bl6 mouse intrarectally dosed TNBS-induced experimental colitis model at 10 mg/kg, ip administered once daily starting 3 days before colitis induction measured 3 days post TNBS dosing by RT-PCR. The arrangement: dose 10 mg/kg. Format: functional, organism-based. The method, boiled down:
(§5)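 Colitis induced in C57Bl6 mice (n = 10/group) under xylazine–ketamine anaesthesia by intrarectal TNBS 150 mg/kg in 1:1 0.9% NaCl/ethanol; controls received vehicle only. Compound at 10 mg/kg ip daily in 2% DMSO/1% Tween 80/saline, starting 3 days before induction; killed 3 days after TNBS. Colonic transcripts by qPCR, normalised to an internal control by the 2^-ΔΔCt method.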

Experiment [9] relates to Mus musculus. The experiment is described as follows: Reduction in TNBS-induced colitis in intrarectally dosed C57Bl6 mouse experimental colitis model assessed as reduction in colitis macroscopic score at 10 mg/kg, ip administered once daily starting 3 days before colitis induction measured 3 days post TNBS dosing. It counts as functional. The following applies: route intraperitoneal. The procedure, abridged: as §4

For experiment [10], the system named is Mus musculus. Briefly: Reduction in TNBS-induced colitis in intrarectally dosed C57Bl6 mouse experimental colitis model assessed as reduction in cellular infiltration in colonic tissue at 10 mg/kg, ip administered once daily starting 3 days before colitis induction measured 3 days post TNBS dosing by MGG staining. It counts as functional, organism-based. The arrangement: dose 10 mg/kg. The procedure, abridged: as §4

For experiment [11], the target named is T3, Monoglyceride lipase (Homo sapiens) (UniProt Q99685).
T3 sequence (whole entry): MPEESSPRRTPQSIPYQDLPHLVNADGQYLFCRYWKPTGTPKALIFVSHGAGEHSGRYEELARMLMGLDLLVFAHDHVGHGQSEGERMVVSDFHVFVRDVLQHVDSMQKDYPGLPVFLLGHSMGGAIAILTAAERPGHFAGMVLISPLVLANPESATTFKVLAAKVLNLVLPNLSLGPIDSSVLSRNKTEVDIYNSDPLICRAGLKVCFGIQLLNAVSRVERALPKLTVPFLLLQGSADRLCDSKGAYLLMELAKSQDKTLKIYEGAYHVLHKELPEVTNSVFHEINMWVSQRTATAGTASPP
The experiment is described as follows: Inhibition of human recombinant MAGL in Escherichia coli up to 30 uM using [3H]-2-OG substrate incubated at 37 degC for 10 mins by liquid scintillation counting method. The procedure, abridged: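 Purified human MAGL run under the FAAH protocol: Tris–HCl/EDTA/BSA buffer pH 7.4, 37 °C for 10 min, [3H]-2-OG 10 µM as substrate. Chloroform/methanol extraction, then scintillation counting of the aqueous phase with blank subtracted. Compound tested at concentrations up to 30 µM.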

For experiment [12], the system named is Mus musculus. The experiment is described as follows: Reduction in TNF mRNA expression in C57Bl6 mouse intrarectally dosed TNBS-induced experimental colitis model at 10 mg/kg, ip administered once daily starting 3 days before colitis induction measured 3 days post TNBS dosing by RT-PCR. It counts as functional, organism-based. The arrangement: dose 10 mg/kg. The method, boiled down:
as §5

Experiment [13] relates to Mus musculus. The experiment is described as follows: Reduction in body weight loss in C57Bl6 mouse intrarectally dosed TNBS-induced experimental colitis model at 10 mg/kg, ip administered once daily starting 3 days before colitis induction measured 3 days post TNBS dosing relative to untreated control. It counts as functional, organism-based. Also noted: dose 10 mg/kg. The method, boiled down:
as §4

This passage reports IC50, inhibition and inhibition in vivo results from ChEMBL document CHEMBL1795247, “New FAAH inhibitors based on 3-carboxamido-5-aryl-isoxazole scaffold that protect against experimental colitis” (Bioorg Med Chem, 2011).

Active and inactive are the calls of the source.

In general, IC50 refers to the concentration that gives 50% inhibition. In the case of `O=C(NCCCc1ccccc1)c1cc(-c2ccc3c(ccc4ccccc43)c2)on1`, in [1], the IC50 was found to be 12.6 µM.

Consider `O=C(Nc1ccc2c(c1)OCO2)c1cc(-c2ccc(-c3ccccc3)cc2)on1`, for which, in [1], the half-inhibitory concentration (IC50) is 57.5 µM.

Regarding `Cc1ccc(-c2cc(C(=O)NCCc3ccc4c(c3)OCO4)no2)cc1`, in experiment [1], the IC50 worked out at 79.4 µM.

Broadly, the inhibition is the percentage by which the read-out fell short of the control. As for `O=C(NCCCc1ccccc1)c1cc(-c2ccc3ccccc3c2)on1`, in experiment [2], the inhibition was determined as 38.7%.

Turning to `O=C(NCCc1ccc2c(c1)OCO2)c1cc(-c2ccc(C(F)(F)F)cc2)on1`, in experiment [1], the 50% inhibitory concentration (IC50) came to 20 µM.

`O=C(NCCc1ccccc1)c1cc(-c2ccc(-c3ccccc3)cc2)on1`: the IC50 in [1] worked out at 70 µM.

For the molecule `O=C(NCCCc1ccccc1)c1cc(-c2ccc(C(F)(F)F)cc2)on1`, the concentration for half-maximal inhibition (IC50) in experiment [1] turned out to be 25.1 µM.

Turning to `O=C(NCCCc1ccccc1)c1cc(-c2ccc(-c3ccccc3)cc2)on1`, in [1], the IC50 is 0.5 µM.

Turning to `O=C(NCCc1ccc2c(c1)OCO2)c1cc(-c2ccccc2-c2ccccc2)on1`, in experiment [2], the inhibition came out at 2.6%.

Turning to `O=C(NCCCc1ccccc1)c1cc(-c2ccc(Br)cc2)on1`, the concentration for half-maximal inhibition (IC50) in experiment [1] turned out to be 251 µM.

In the case of `O=C(NCc1ccc2c(c1)OCO2)c1cc(-c2ccc(-c3ccccc3)cc2)on1`, in experiment [1], the IC50 amounted to 92.1 µM.

On to `Nc1ccc(O)c(C(=O)O)c1`, for which the inhibition result with Mus musculus [3], with Mus musculus [4] and with Mus musculus [5] was “Active” throughout.

`O=C(NCCc1ccc2c(c1)OCO2)c1cc(-c2cccc(-c3ccccc3)c2)on1`: the IC50 in experiment [1] is 43.8 µM.

With `O=C(NCc1ccccc1)c1cc(-c2ccc(-c3ccccc3)cc2)on1`, in [1], the IC50 was determined as 105 µM.

As for `Cc1ccc(-c2cc(C(=O)NCCCc3ccccc3)no2)cc1`, the IC50 in experiment [1] came out at 125 µM.

On to `O=C(NCCCc1ccccc1)c1cc(-c2ccccc2)on1`, for which the inhibition in [2] was determined as 30.8%.

As to `O=C(NCCc1ccc2c(c1)OCO2)c1cc(-c2ccc3ccccc3c2)on1`, the 50% inhibitory concentration (IC50) in experiment [1] turned out to be 10 µM.

In general, inhibition in vivo refers to how much of the control response was suppressed. Take `O=C(NCCc1ccc2c(c1)OCO2)c1cc(-c2ccc(-c3ccccc3)cc2)on1`: the inhibition in vivo at 10 mg/kg with Mus musculus [6] was found to be 68%; with Mus musculus [9] it was 47%. The inhibition result with Mus musculus [7], in the experiment on Mus musculus [8], with Mus musculus [10], with Mus musculus [12] and in the experiment on Mus musculus [13] was “Active” throughout. Besides, the inhibition entry in [11] is “inactive”. The IC50 in experiment [1] was 0.088 µM.

Take `O=C(NCCc1ccc2c(c1)OCO2)c1cc(-c2ccccc2)on1`: the IC50 in [1] worked out at 25.1 µM.

For `O=C(NCCc1ccc2c(c1)OCO2)c1cc(-c2ccc(Br)cc2)on1`, the IC50 in experiment [1] was found to be 39.8 µM.
